In brackets after ≈: the same amount, converted by molar mass. Activity calls are given as the source filed them. No cut-off for these calls is given here.
Key:
[1] = test system: Enterobacter cloacae; assay: Antimicrobial activity against Enterobacter cloacae at 1 umol/disk after 24 hrs by disk diffusion assay; assay type: functional
Outline: (§1)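 Disc diffusion on 4 mm filter discs. Bacteria are grown overnight in LB at 28 C, then adjusted in saline to 1.0 × 10^5 cfu/ml. The suspension is mixed into top agar over peptone agar plates. Plates are incubated 24 h at 28 C, and growth-inhibition zone diameter is measured. Streptomycin and ampicillin controls are applied from a 1 mg/ml stock. Tests are done in duplicate.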

[2] = test system: Enterobacter cloacae; assay: Antimicrobial activity against Enterobacter cloacae at 10 ug/disk after 24 hrs by disk diffusion assay; assay type: functional; outline: as §1
[3] = test system: Bacillus cereus; assay: Antimicrobial activity against Bacillus cereus after 24 hrs by microdilution technique; assay type: functional
Outline: (§2)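 Broth microdilution in LB medium. Inoculum is 1.0 × 10^4 cfu per well, from a saline-adjusted suspension of 1.0 × 10^5 cfu/ml. Compounds are dissolved in DMSO. Incubated 24 h at 28 C. MIC is the lowest concentration with no visible growth under a binocular microscope. MBC is read by subculture into fresh broth for 72 h, with no growth taken as 99.5% kill. OD is read at 655 nm.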

[4] = test system: Salmonella typhimurium; assay: Antimicrobial activity against Salmonella Typhimurium after 24 hrs by microdilution technique; assay type: functional, Salmonella enterica subsp. enterica serovar Typhimurium; conditions: Salmonella enterica; outline: as §2
[5] = test system: Micrococcus flavus; assay: Antimicrobial activity against Micrococcus flavus at 1 umol/spot after 18 hrs by TLC-bioautographic method; assay type: functional
Outline: (§3)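 TLC bioautography. Samples are spotted on silica gel TLC plates, then sprayed with bacteria (1.0 × 10^5 cfu/ml) in tryptic soy broth. Plates are incubated 18 h at 37 C and sprayed with 3% aqueous p-iodonitrotetrazolium violet. After a further 3 h, growth is stopped with 70% EtOH. White zones on a pink background are scored as inhibition-zone diameter with standard errors.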

[6] = test system: Enterobacter cloacae; assay: Antimicrobial activity against Enterobacter cloacae after 24 hrs by microdilution technique; assay type: functional; outline: as §2
[7] = test system: Pseudomonas aeruginosa; assay: Antimicrobial activity against Pseudomonas aeruginosa at 1 umol/disk after 24 hrs by disk diffusion assay; assay type: functional; outline: as §1
[8] = test system: Salmonella typhimurium; assay: Antimicrobial activity against Salmonella Typhimurium at 1 umol/spot after 18 hrs by TLC-bioautographic method; assay type: functional, Salmonella enterica subsp. enterica serovar Typhimurium; outline: as §3
[9] = test system: Escherichia coli; assay: Antimicrobial activity against Escherichia coli after 24 hrs by microdilution technique; assay type: functional; outline: as §2
[10] = test system: Pseudomonas aeruginosa; assay: Antimicrobial activity against Pseudomonas aeruginosa after 24 hrs by microdilution technique; assay type: functional; outline: as §2
[11] = test system: Escherichia coli; assay: Antimicrobial activity against Escherichia coli at 1 umol/disk after 24 hrs by disk diffusion assay; assay type: functional; outline: as §1
[12] = test system: Pseudomonas aeruginosa; assay: Antimicrobial activity against Pseudomonas aeruginosa at 10 ug/disk after 24 hrs by disk diffusion assay; assay type: functional; outline: as §1
[13] = test system: Enterobacter cloacae; assay: Antimicrobial activity against Enterobacter cloacae at 1 umol/spot after 18 hrs by TLC-bioautographic method; assay type: functional; outline: as §3
[14] = test system: Micrococcus flavus; assay: Antimicrobial activity against Micrococcus flavus at 10 ug/disk after 24 hrs by disk diffusion assay; assay type: functional; conditions: read-out: IZ; outline: as §1
[15] = test system: Salmonella typhimurium; assay: Antimicrobial activity against Salmonella Typhimurium at 1 umol/disk after 24 hrs by disk diffusion assay; assay type: functional, organism-based; conditions: Salmonella enterica subsp. enterica serovar Typhimurium; outline: as §1
[16] = test system: Staphylococcus aureus; assay: Antimicrobial activity against Staphylococcus aureus at 1 umol/spot after 18 hrs by TLC-bioautographic method; assay type: functional; outline: as §3
[17] = test system: Pseudomonas aeruginosa; assay: Antimicrobial activity against Pseudomonas aeruginosa at 1 umol/spot after 18 hrs by TLC-bioautographic method; assay type: functional; outline: as §3
[18] = test system: Listeria monocytogenes; assay: Antimicrobial activity against Listeria monocytogenes at 1 umol/disk after 24 hrs by disk diffusion assay; assay type: functional; outline: as §1
[19] = test system: Escherichia coli; assay: Antimicrobial activity against Escherichia coli at 10 ug/disk after 24 hrs by disk diffusion assay; assay type: functional; outline: as §1
[20] = test system: Listeria monocytogenes; assay: Antimicrobial activity against Listeria monocytogenes at 10 ug/disk after 24 hrs by disk diffusion assay; assay type: functional; outline: as §1
[21] = test system: Listeria monocytogenes; assay: Antimicrobial activity against Listeria monocytogenes at 1 umol/spot after 18 hrs by TLC-bioautographic method; assay type: functional; outline: as §3
[22] = test system: Bacillus cereus; assay: Antimicrobial activity against Bacillus cereus at 1 umol/spot after 18 hrs by TLC-bioautographic method; assay type: functional; outline: as §3
[23] = test system: Escherichia coli; assay: Antimicrobial activity against Escherichia coli at 1 umol/spot after 18 hrs by TLC-bioautographic method; assay type: functional; outline: as §3
[24] = test system: Staphylococcus aureus; assay: Antimicrobial activity against Staphylococcus aureus after 24 hrs by microdilution technique; assay type: functional; outline: as §2
[25] = test system: Bacillus cereus; assay: Antimicrobial activity against Bacillus cereus at 1 umol/disk after 24 hrs by disk diffusion assay; assay type: functional; outline: as §1
[26] = test system: Micrococcus flavus; assay: Antimicrobial activity against Micrococcus flavus after 24 hrs by microdilution technique; assay type: functional; outline: as §2
[27] = test system: Micrococcus flavus; assay: Antimicrobial activity against Micrococcus flavus at 1 umol/disk after 24 hrs by disk diffusion assay; assay type: functional; outline: as §1
[28] = test system: Salmonella typhimurium; assay: Antimicrobial activity against Salmonella Typhimurium at 10 ug/disk after 24 hrs by disk diffusion assay; assay type: functional, organism-based; conditions: Salmonella enterica subsp. enterica serovar Typhimurium; outline: as §1
[29] = test system: Bacillus cereus; assay: Antimicrobial activity against Bacillus cereus at 10 ug/disk after 24 hrs by disk diffusion assay; assay type: functional; outline: as §1
[30] = test system: Staphylococcus aureus; assay: Antimicrobial activity against Staphylococcus aureus at 10 ug/disk after 24 hrs by disk diffusion assay; assay type: functional; outline: as §1
[31] = test system: Staphylococcus aureus; assay: Antimicrobial activity against Staphylococcus aureus at 1 umol/disk after 24 hrs by disk diffusion assay; assay type: functional; outline: as §1
[32] = test system: Listeria monocytogenes; assay: Antimicrobial activity against Listeria monocytogenes after 24 hrs by microdilution technique; assay type: functional; outline: as §2

Compound	inhibition zone (IZ) [1]	inhibition zone (IZ) [2]	MBC [3] [µM]	MIC [3] [µM]	MBC [4] [µM]	MIC [4] [µM]	inhibition zone (IZ) [5] [millimeter]	MBC [6] [µM]	MIC [6] [µM]	inhibition zone (IZ) [7]	MBC [9] [µM]	MIC [9] [µM]	MBC [10] [µM]	MIC [10] [µM]	inhibition zone (IZ) [11]	inhibition zone (IZ) [12]	inhibition zone (IZ) [13] [millimeter]	zone of inhibition at 10 µg/disc [14] [mm]	inhibition zone (IZ) [15]	inhibition zone (IZ) [16]	other results
N#Cc1c(-c2cccs2)cc(-c2ccc(Nc3nc(Nc4ccccc4)nc(Nc4ccccc4)n3)cc2)nc1N	inactive	inactive	90 (≈ 49.8 µg/mL)	45 (≈ 24.9 µg/mL)	90 (≈ 49.8 µg/mL)	45 (≈ 24.9 µg/mL)	0.08	180 (≈ 99.7 µg/mL)	90 (≈ 49.8 µg/mL)	inactive	90 (≈ 49.8 µg/mL)	45 (≈ 24.9 µg/mL)	180 (≈ 99.7 µg/mL)	90 (≈ 49.8 µg/mL)	inactive	inactive	0.08	7	inactive	inactive	inhibition zone (IZ) [8]: 0.07 millimeter; inhibition zone (IZ) [17]: inactive; inhibition zone (IZ) [18]: inactive; inhibition zone (IZ) [19]: inactive; inhibition zone (IZ) [20]: inactive; inhibition zone (IZ) [21]: 0.09 millimeter; inhibition zone (IZ) [22]: inactive; inhibition zone (IZ) [23]: 0.06 millimeter; MBC [24]: 180 µM (≈ 99.7 µg/mL); MIC [24]: 90 µM (≈ 49.8 µg/mL); inhibition zone (IZ) [25]: inactive; MBC [26]: 90 µM (≈ 49.8 µg/mL); MIC [26]: 45 µM (≈ 24.9 µg/mL); inhibition zone (IZ) [27]: 0.04 millimeter; inhibition zone (IZ) [28]: inactive; inhibition zone (IZ) [29]: inactive; inhibition zone (IZ) [30]: inactive; inhibition zone (IZ) [31]: inactive; MBC [32]: 360 µM (≈ 199 µg/mL); MIC [32]: 180 µM (≈ 99.7 µg/mL)
Nc1nc(-c2ccc(Nc3nc(Nc4ccccc4)nc(Nc4ccccc4)n3)cc2)cc(-c2ccco2)n1	inactive	inactive	390 (≈ 200 µg/mL)	195 (≈ 100 µg/mL)	390 (≈ 200 µg/mL)	195 (≈ 100 µg/mL)	0.07	390 (≈ 200 µg/mL)	195 (≈ 100 µg/mL)	inactive	390 (≈ 200 µg/mL)	195 (≈ 100 µg/mL)	780 (≈ 401 µg/mL)	780 (≈ 401 µg/mL)	0.05 millimeter	inactive	0.08	6	inactive	0.06 millimeter	inhibition zone (IZ) ([8]; Salmonella enterica subsp. enterica serovar Typhimurium): inactive; inhibition zone (IZ) [17]: inactive; inhibition zone (IZ) [18]: inactive; zone of inhibition at 10 µg/disc ([19]; read-out: IZ): 10 mm; inhibition zone (IZ) [20]: inactive; inhibition zone (IZ) [21]: 0.08 millimeter; inhibition zone (IZ) [22]: inactive; inhibition zone (IZ) [23]: 0.08 millimeter; MBC [24]: 390 µM (≈ 200 µg/mL); MIC [24]: 195 µM (≈ 100 µg/mL); inhibition zone (IZ) [25]: inactive; MBC [26]: 390 µM (≈ 200 µg/mL); MIC [26]: 195 µM (≈ 100 µg/mL); inhibition zone (IZ) [27]: 0.03 millimeter; inhibition zone (IZ) [28]: inactive; inhibition zone (IZ) [29]: inactive; inhibition zone (IZ) [30]: inactive; inhibition zone (IZ) [31]: inactive; MBC [32]: 780 µM (≈ 401 µg/mL); MIC [32]: 780 µM (≈ 401 µg/mL)
CC(=O)N1N=C(c2ccc(Nc3nc(Nc4ccccc4)nc(Nc4ccccc4)n3)cc2)CC1c1ccc([N+](=O)[O-])cc1 (stereo not given)	inactive	inactive	171 (≈ 100 µg/mL)	85 (≈ 49.8 µg/mL)	684 (≈ 401 µg/mL)	684 (≈ 401 µg/mL)	0.07	684 (≈ 401 µg/mL)	684 (≈ 401 µg/mL)	inactive	342 (≈ 200 µg/mL)	171 (≈ 100 µg/mL)	684 (≈ 401 µg/mL)	684 (≈ 401 µg/mL)	inactive	inactive	0.09	10	inactive	inactive	inhibition zone (IZ) [8]: 0.1 millimeter; inhibition zone (IZ) [17]: inactive; inhibition zone (IZ) [18]: inactive; inhibition zone (IZ) [19]: inactive; inhibition zone (IZ) [20]: inactive; inhibition zone (IZ) [21]: 0.09 millimeter; inhibition zone (IZ) [22]: 0.1 millimeter; inhibition zone (IZ) [23]: inactive; MBC [24]: 342 µM (≈ 200 µg/mL); MIC [24]: 171 µM (≈ 100 µg/mL); inhibition zone (IZ) [25]: inactive; MBC [26]: 342 µM (≈ 200 µg/mL); MIC [26]: 171 µM (≈ 100 µg/mL); inhibition zone (IZ) [27]: 0.04 millimeter; inhibition zone (IZ) [28]: inactive; inhibition zone (IZ) [29]: inactive; inhibition zone (IZ) [30]: inactive; inhibition zone (IZ) [31]: inactive; MBC [32]: 684 µM (≈ 401 µg/mL); MIC [32]: 684 µM (≈ 401 µg/mL)

From ChEMBL document CHEMBL1154716, “Synthesis of some new S-triazine based chalcones and their derivatives as potent antimicrobial agents” (2010)
